STAT3 inh = STAT3 signaling inhibition. U3A cells, IL-6 STAT3-luciferase reporter, luminescence; host cell line lacks STAT1. inhibition, % at 5.5 µM. 190,000 tested, 0.89% active. AID 862;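 active = inhibition above the mean inhibition across all screened compounds plus 3 SD, cut at about 44% in these data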;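 also: 0% = DMSO only wells and 100% = 100 µM nifuroxazide control wells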
APP 5'UTR act = APP 5'UTR luciferase reporter activation; SH-SY5Y APP 5'UTR luciferase reporter, luminescence; zero percent = DMSO vehicle wells; activation, % at 2 µM; 190,000 tested, 1% active;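 active = activation above a set limit, based on mean plus 3 SD of controls, cut at about 140% in these data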
STAT1 act = activators of IFN-gamma induced STAT1 signaling. NIH 3T3 STAT1-luciferase reporter, luminescence; 100% = IFN-gamma alone, no compound. activation (% of control), % at 5.5 µM. 200,000 tested, 2.6% active. AID 932;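 active = activation above the screen-wide mean activation plus 3 SD, cut at about 130% in these data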;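 also: raw ratio to IFN-gamma control signal so 100% means no change and 0% no light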
NF-kB expr up = raises NF-kB expression in human neuronal cells | NF-kB reporter expression; stronger effect = higher value | fold change at 12.5 µM | 190,000 tested, 1.6% active | AID 1239; in the data active = fold change above about 3.3
STAT3 activator = activators of IL-6 induced STAT3 signaling | U3A cells, IL-6 STAT3-luciferase reporter, luminescence; 100% = signal with IL-6 EC80 alone | activation (% of control), % at 5.6 µM | 190,000 tested, 0.91% active | AID 871;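 active = activation above the screen-wide mean of compound activation plus 3 SD, cut at about 130% in these data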;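 also: 0% = background luminescence of wells with medium and substrate only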
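Material: human U3A cells carrying STAT3-luciferase construct. Measured by: reporter luminescence signal. Timing: compound 1 h, then IL-6 6 h at 37 °C.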
STAT1 blocker = reduces IFN-gamma driven STAT1 reporter signal; NIH 3T3 STAT1-luciferase reporter, luminescence; inhibition, % at 5.5 µM; 200,000 tested, 0.35% active;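 active = inhibition above a set limit, the mean inhibition across all tested compounds plus 3 SD, cut at about 34% in these data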;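 also: 0% = IFN-gamma with DMSO and 100% = IFN-gamma with 300 µM nifuroxazide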
Active calls of the source: *. In the library only some 4.9% were active in any assay of this set; here they are far more common.

What do the screens show for `CN(C)CCCNc1ccc(S(N)(=O)=O)cc1[N+](=O)[O-]`?
STAT3 inh: 7; APP 5'UTR act: 20; STAT1 act: 104; NF-kB expr up: 1.1; STAT3 activator: 102; STAT1 blocker: -4

What do the screens show for `CCOc1ccc(-c2nnc(-c3ccncc3)o2)cc1OCC`?
STAT3 inh: -5; APP 5'UTR act: 14; STAT1 act: 107; NF-kB expr up: 0.84; STAT3 activator: 111; STAT1 blocker: -8

What do the screens show for `S=C(N/N=C/c1ccc2ncccc2c1)Nc1cccnc1`?
STAT3 inh: 68*; APP 5'UTR act: 7; STAT1 act: 64; NF-kB expr up: 0.51; STAT3 activator: 44; STAT1 blocker: 39*

What do the screens show for `COc1ccccc1-n1cnc2cc(NCc3cccs3)ccc21`?
STAT3 inh: -18; APP 5'UTR act: -93; STAT1 act: 113; NF-kB expr up: 3.3*; STAT3 activator: 116; STAT1 blocker: -14

Results for O=C(O)/C=C\C(=O)Nc1ccccc1C#Cc1ccccc1 ?
STAT3 inh: 18; APP 5'UTR act: 73; STAT1 act: 140*; NF-kB expr up: 6.8*; STAT3 activator: 93; STAT1 blocker: -44

What do the screens show for `O=C(Nc1ccc(CN2CCOCC2)cc1)c1cccc(F)c1`?
STAT3 inh: -2; APP 5'UTR act: 76; STAT1 act: 133*; NF-kB expr up: 2.1; STAT3 activator: 104; STAT1 blocker: -38

Results for Cn1c2c(c(=O)n(C)c1=O)C1c3cc(Cl)ccc3OCC1CO2 (stereo not given) ?
STAT3 inh: 0; APP 5'UTR act: 13; STAT1 act: 107; NF-kB expr up: 1.3; STAT3 activator: 101; STAT1 blocker: -8

Results for O=C(/C=C/c1ccccc1)Nc1ccc2c(c1)OCCO2 ?
STAT3 inh: 79*; APP 5'UTR act: 152*; STAT1 act: 60; NF-kB expr up: 3.5*; STAT3 activator: 35; STAT1 blocker: 42*

How did COc1ccc(C(=O)N2CC(=O)N(CCc3ccccc3)C(=O)C2)cc1OC do in these assays?
STAT3 inh: -46; APP 5'UTR act: 6; STAT1 act: 100; NF-kB expr up: 1.3; STAT3 activator: 144*; STAT1 blocker: 0

How did CCc1nc(SCC(=O)Nc2sc(C)c(C)c2C(=O)OC)c2ccccc2n1 do in these assays?
STAT3 inh: -13; APP 5'UTR act: -8; STAT1 act: 92; NF-kB expr up: 1.1; STAT3 activator: 112; STAT1 blocker: 9

Results for CCn1nc(C)cc1C(=O)N1CCc2c([nH]c3ccccc23)C1c1cc(F)ccc1F (stereo not given) ?
STAT3 inh: -49; APP 5'UTR act: 41; STAT1 act: 137*; NF-kB expr up: 2.1; STAT3 activator: 150*; STAT1 blocker: -44

What do the screens show for `CO/N=C/c1ccc(N2CCCC2)c([N+](=O)[O-])c1`?
STAT3 inh: 15; APP 5'UTR act: 15; STAT1 act: 130*; NF-kB expr up: 2.2; STAT3 activator: 89; STAT1 blocker: -31

Results for O=S(=O)(c1ccc(Cl)cc1)c1snnc1-c1ccccc1 ?
STAT3 inh: 23; APP 5'UTR act: -96; STAT1 act: 99; NF-kB expr up: 6.4*; STAT3 activator: 84; STAT1 blocker: 1

Results for Cc1ccc(Nc2nc(N)nc(-c3oc4ccccc4c3C)n2)cc1 ?
STAT3 inh: -54; APP 5'UTR act: -92; STAT1 act: 156*; STAT3 activator: 154*; STAT1 blocker: -61

Results for Cc1cc(C(=O)CN2C(=O)NC(C)(c3ccccc3)C2=O)c(C)n1CC1CCCO1 (stereo not given) ?
STAT3 inh: 3; APP 5'UTR act: 7; STAT1 act: 94; NF-kB expr up: 0.64; STAT3 activator: 97; STAT1 blocker: 6

How did CCOC(=O)/C(=C/c1ccccc1)NC(=O)c1ccco1 do in these assays?
STAT3 inh: 4; APP 5'UTR act: 11; STAT1 act: 97; NF-kB expr up: 1.2; STAT3 activator: 99; STAT1 blocker: 3

Results for Cc1cccc(Nc2ncc3c(n2)CC(C)CC3=O)c1 (stereo not given) ?
STAT3 inh: 14; APP 5'UTR act: 34; STAT1 act: 135*; NF-kB expr up: 2.4; STAT3 activator: 91; STAT1 blocker: -38

What do the screens show for `Nc1cc2nc[nH]c2cc1N`?
STAT3 inh: -11; APP 5'UTR act: 163*; STAT1 act: 123; NF-kB expr up: 1.6; STAT3 activator: 115; STAT1 blocker: -25

How did Cc1ccc2nc(Nc3nc(CSc4nnc(C)s4)cc(=O)[nH]3)nc(C)c2c1 do in these assays?
STAT3 inh: 9; APP 5'UTR act: 8; STAT1 act: 135*; NF-kB expr up: 1.1; STAT3 activator: 94; STAT1 blocker: -40

What do the screens show for `CN=c1scc(-c2ccco2)n1/N=C/c1ccc(O)c(O)c1`?
STAT3 inh: 1; APP 5'UTR act: 9; STAT1 act: 100; NF-kB expr up: 3.8*; STAT3 activator: 111; STAT1 blocker: 0

What do the screens show for `Cc1ccc(O)c(C(=O)c2cnc3c(c2)c(C)nn3-c2ccccc2)c1`?
STAT3 inh: -3; APP 5'UTR act: -2; STAT1 act: 99; NF-kB expr up: 0.89; STAT3 activator: 104; STAT1 blocker: 2

How did COC(=O)c1ccc(/C=C/c2ccc3cccc(OC(C)=O)c3n2)cc1 do in these assays?
STAT3 inh: 29; APP 5'UTR act: 120; STAT1 act: 101; NF-kB expr up: 3.7*; STAT3 activator: 78; STAT1 blocker: -1

How did N#Cc1cn(-c2ccccc2)nc1-c1ccc2c(c1)OCCO2 do in these assays?
STAT3 inh: -16; APP 5'UTR act: 118; STAT1 act: 146*; NF-kB expr up: 2.2; STAT3 activator: 114; STAT1 blocker: -50

How did COc1ccc(CCNC(=O)CC2SC(=NCc3ccccc3)NC2=O)cc1 (stereo not given) do in these assays?
STAT3 inh: 4; APP 5'UTR act: 18; STAT1 act: 103; NF-kB expr up: 1.1; STAT3 activator: 99; STAT1 blocker: -4

How did COc1ccc(-c2c(C#N)c(C)nc3c2C(=O)c2ccccc2-3)cc1 do in these assays?
STAT3 inh: 16; APP 5'UTR act: -3; STAT1 act: 96; NF-kB expr up: 1.1; STAT3 activator: 90; STAT1 blocker: 4

How did O=C(COC(=O)c1ncc(Cl)c(Cl)c1Cl)c1ccc(Cl)s1 do in these assays?
STAT3 inh: -3; APP 5'UTR act: 7; STAT1 act: 94; NF-kB expr up: 1; STAT3 activator: 103; STAT1 blocker: 7

What do the screens show for `Cc1ccc(N=Nc2c(C)[nH]n(C(N)=S)c2=O)cc1`?
STAT3 inh: -30; APP 5'UTR act: 48; STAT1 act: 137*; NF-kB expr up: 2.6; STAT3 activator: 126; STAT1 blocker: -41

What do the screens show for `CCCCCCNC1=NCCS1`?
STAT3 inh: 0; APP 5'UTR act: 2; STAT1 act: 100; NF-kB expr up: 1; STAT3 activator: 101; STAT1 blocker: 1

Bioassay records: PubChem, several laboratories
